Measurements taken from ChEMBL document CHEMBL3352531, “Syntheses, neural protective activities, and inhibition of glycogen synthase kinase-3β of substituted quinolines” (Bioorg Med Chem Lett, 2014).

Experiments:
[1] = Neuroprotective activity in oligomeric amyloid beta peptide-induced human MC65 cells assessed as cell viability by MTT assay; type: functional, cell-based
Procedure, shortened: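 Protection against Aβ oligomer-induced toxicity in MC65 cells, reported as EC50 (median effective concentration).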

[2] = Cytotoxicity against human MC65 cells by MTT assay; type: cell-based; settings: read-out: TC50 (the source's name)
Procedure, shortened: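 MC65 cells kept with tetracycline in the medium to suppress C99 production, so the cells survive and compound toxicity alone is measured. Reported as TC50 (median toxic concentration).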

[3] = Drug uptake in CD1 mouse brain at 5 mg/kg, po daily for 75 days; type: ADME, organism-based; design: dose 5 mg/kg, route oral; settings: read-out: Drug uptake
Procedure, shortened: (§1)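 CD1 mice received 5 mg/Kg by oral gavage once daily for 75 days (four treated, two untreated). Compound in tissues and plasma was quantified by a previously reported procedure and expressed in µM as mean ± standard deviation (n = 4).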

[4] = Drug uptake in CD1 mouse pancreas at 5 mg/kg, po daily for 75 days; type: ADME, organism-based; design: dose 5 mg/kg, route oral; settings: read-out: Drug uptake; procedure, shortened: as §1
[5] = Drug uptake in CD1 mouse liver at 5 mg/kg, po daily for 75 days; type: ADME, organism-based; design: dose 5 mg/kg, route oral; settings: read-out: Drug uptake; procedure, shortened: as §1
[6] = Drug uptake in CD1 mouse kidney at 5 mg/kg, po daily for 75 days; type: ADME, organism-based; design: dose 5 mg/kg, route oral; settings: read-out: Drug uptake; procedure, shortened: as §1
Lung = experiment: Drug uptake in CD1 mouse lung at 5 mg/kg, po daily for 75 days; type: ADME, organism-based; design: dose 5 mg/kg, route oral; settings: in vivo, 1800 h; procedure, shortened: as §1
[7] = Drug uptake in CD1 mouse plasma at 5 mg/kg, po daily for 75 days; type: ADME, organism-based; design: dose 5 mg/kg, route oral; procedure, shortened: as §1
Mus musculus [8] = experiment: Toxicity in CD1 mouse assessed as effect on locomotion at 5 mg/kg, po daily for 75 days by Versamax chamber test; type: organism-based; design: dose 5 mg/kg, route oral; settings: in vivo, 1800 h
Procedure, shortened: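 After 75 days of daily 5 mg/Kg oral gavage, control and treated mice were acclimatized for 15 min in a Versamax chamber, then their movements were monitored. Measures were clockwise and counter-clockwise activity, total distance, rest time, and vertical and horizontal activity, compared against control.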

Mus musculus [9] = experiment: Toxicity in CD1 mouse assessed as effect on aspartate aminotransferase activity at 5 mg/kg, po daily for 75 days; type: organism-based; design: dose 5 mg/kg, route oral; settings: in vivo, 1800 h
Procedure, shortened: (§2)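 After 75 days of daily oral gavage at 5 mg/kg, mice were sacrificed and blood was drawn from the heart into a heparinized syringe. Plasma was separated at once by centrifugation at 10,000 x g for 5 min. ALT and AST activities were measured with a commercial kit and compared between control and treated mice.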

Mus musculus [10] = experiment: Toxicity in CD1 mouse assessed as effect on alanine transaminase activity at 5 mg/kg, po daily for 75 days; type: organism-based; design: dose 5 mg/kg, route oral; settings: in vivo, 1800 h; procedure, shortened: as §2

Structure (SMILES)	EC50 [1] [µM]	CC50 [2] [µM]	further results
COc1cc(NCc2ccc(-c3ccccc3)s2)c2nccc(C)c2c1Oc1cccc(C(F)(F)F)c1	0.39	14.5	–
Cc1ccnc2c(NCc3ccc(O)cc3)cc(O)c(Oc3cccc(C(F)(F)F)c3)c12	–	3.31	–
COc1cc(NCCCN)c2nccc(C)c2c1Oc1cccc(C(F)(F)F)c1	0.15	2.1	–
COc1cc(NCCCN)c2nccc(C)c2c1Oc1ccccc1	0.42	8.16	–
COc1cc(NCc2ccc(O)cc2)c2nccc(C)c2c1	2.62	20.5	–
COc1cc(NCc2cccc3cccnc23)c2nccc(C)c2c1Oc1cccc(C(F)(F)F)c1	0.19	> 50	–
COc1cc(NCCC(N)=O)c2nccc(C)c2c1Oc1cccc(C(F)(F)F)c1	0.5	> 50	–
COc1cc(NCc2ccc(O)cc2)c2nccc(C)c2c1Oc1cccc(F)c1	0.7	2.6	–
COc1cc(NCCCN)c2nccc(C)c2c1	17.6	> 50	–
COc1cc(NCc2ccc(O)cc2)c2nccc(C)c2c1Oc1ccccc1	0.53	4.01	–
COc1cc(NC(=O)c2ccco2)c2nccc(C)c2c1Oc1cccc(C(F)(F)F)c1	3.47	> 50	–
COc1cc(NCc2nccs2)c2nccc(C)c2c1Oc1cccc(C(F)(F)F)c1	2.39	20.3	–
COc1cc(CNc2cc(OC)c(Oc3cccc(C(F)(F)F)c3)c3c(C)ccnc23)cc(OC)c1O	0.48	2.91	–
COc1cc(NCc2cc3ccccc3o2)c2nccc(C)c2c1Oc1cccc(C(F)(F)F)c1	0.46	> 50	–
COc1cc(NCCCN)c2nccc(C)c2c1Oc1cccc(F)c1	0.6	7.28	–
COc1cc(NCc2ccc(O)cc2)c2nccc(C)c2c1Oc1cccc(C(F)(F)F)c1	0.12	1.38	concentration at 1800 h [3]: 24.4 µM; concentration at 1800 h [4]: 26.5 µM; concentration at 1800 h [5]: 7.1 µM; concentration at 1800 h [6]: 16.1 µM; Drug uptake (Lung): NotTraceable; concentration at 1800 h [7]: 4.5 µM; Activity (Mus musculus [8]): Non-toxic; Activity (Mus musculus [9]): Non-toxic; Activity (Mus musculus [10]): Non-toxic
